Test [1] is described as follows: Her2 expression decrease, cell viability multiplex – SKBR3 breast tumor cells, AlphaScreen, ATP viability, primary screen (AID 461;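 active = Her2 level under about 52% in both replicate screens, with viability over 70% of control, limit read from the data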;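 for Her2 level: lower value means less Her2 protein in the cells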;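 for viability: percent of carrier control wells set as 100% viability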). Particulars: SKBR3 Her2 protein level, 18-24 h, measured here: SKBR3 viability, ATP luminescence, at 10 µM. Background: Bead proximity is the source of the signal in Alpha formats.
The target of test [2] is Receptor tyrosine-protein kinase erbB-2 (Homo sapiens) (UniProt P04626). The test is described as above. Particulars: 18-24 h, at 10 µM, stronger effect = lower value.
Receptor tyrosine-protein kinase erbB-2 (Homo sapiens), sequence (P04626 whole entry, looked up): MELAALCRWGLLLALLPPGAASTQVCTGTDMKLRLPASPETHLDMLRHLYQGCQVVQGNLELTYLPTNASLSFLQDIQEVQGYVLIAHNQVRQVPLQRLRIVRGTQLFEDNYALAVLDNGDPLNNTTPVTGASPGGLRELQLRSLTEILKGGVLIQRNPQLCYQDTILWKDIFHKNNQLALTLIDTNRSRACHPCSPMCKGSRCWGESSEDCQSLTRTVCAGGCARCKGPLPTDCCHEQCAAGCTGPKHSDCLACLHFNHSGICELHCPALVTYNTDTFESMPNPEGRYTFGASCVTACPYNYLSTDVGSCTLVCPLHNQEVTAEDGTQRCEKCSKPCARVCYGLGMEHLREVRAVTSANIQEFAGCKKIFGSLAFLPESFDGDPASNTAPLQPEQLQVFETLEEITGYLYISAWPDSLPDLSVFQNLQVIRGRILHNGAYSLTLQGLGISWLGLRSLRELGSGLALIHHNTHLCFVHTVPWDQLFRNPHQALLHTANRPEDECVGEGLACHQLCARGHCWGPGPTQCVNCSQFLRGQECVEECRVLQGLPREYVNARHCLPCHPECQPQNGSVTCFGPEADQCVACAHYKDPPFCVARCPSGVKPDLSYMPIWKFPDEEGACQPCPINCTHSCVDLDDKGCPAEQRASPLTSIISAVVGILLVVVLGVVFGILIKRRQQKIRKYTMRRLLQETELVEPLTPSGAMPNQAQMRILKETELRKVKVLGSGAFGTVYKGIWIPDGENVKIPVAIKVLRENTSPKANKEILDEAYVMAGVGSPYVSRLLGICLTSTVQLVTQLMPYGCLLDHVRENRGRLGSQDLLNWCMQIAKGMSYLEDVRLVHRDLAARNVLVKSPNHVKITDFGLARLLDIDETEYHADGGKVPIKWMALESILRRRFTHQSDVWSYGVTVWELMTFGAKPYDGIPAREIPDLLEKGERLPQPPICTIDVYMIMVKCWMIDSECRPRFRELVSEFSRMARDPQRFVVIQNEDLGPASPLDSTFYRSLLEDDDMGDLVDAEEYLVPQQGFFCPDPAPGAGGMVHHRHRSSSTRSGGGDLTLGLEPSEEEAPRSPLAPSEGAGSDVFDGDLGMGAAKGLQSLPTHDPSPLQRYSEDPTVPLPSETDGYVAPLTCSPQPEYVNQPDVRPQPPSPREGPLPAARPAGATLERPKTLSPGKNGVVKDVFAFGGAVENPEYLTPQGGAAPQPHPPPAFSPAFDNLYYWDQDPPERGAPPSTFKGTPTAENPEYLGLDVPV
A short description of test [3]: reduced viability of SK-BR-3 breast cancer cells – cell-based, 24 h, human, pilot screen (AID 572;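 active = viability at or below 10% of carrier control in both of two separate runs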;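 note: compound exposure lasted between 18 and 24 h rather than exactly 24 h; 100% = carrier-treated control wells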). Particulars: SK-BR-3 viability, CellTiter-Glo luminescence, at 10 µM, stronger effect = lower value. (In ATP-based viability assays light output follows the ATP content of the culture.)
The nature of test [4]: HUVEC growth inhibition – cell-based, human, primary screen (AID 575;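 active = viability at or below 30% in both replicate assays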;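 note: 100% = median of untreated cell wells with 0.1% DMSO on each plate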). The note with it: HUVEC proliferation, CellTiter-Glo luminescence, 72 h; at 10 µM; stronger effect = lower value. The procedure, abridged: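 Assay system: primary human umbilical vein endothelial cells / Buffer or medium: endothelial basal medium with 2% FBS plus growth supplements / Compound dosing: one dose, 10 µM final, 0.1% DMSO / Timing: 72 h treatment at 37 °C / Signal: CTG luminescence / Benchmarks: 32 DMSO-only cell-control wells (high), 32 MePR drug-control wells (low) per plate / Plate: collagen-coated 384-well format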

Test [5] is described as follows: H69AR cell proliferation blockers – human, duplicate replicates, primary screen (AID 580).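 Note: 100% = mean luminescence of untreated wells and 0% = no signal.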 Particulars: H69AR lung tumor cells viability, ATP luminescence, 72 h; at 10 µM; stronger effect = lower value.
Test [6] can be described thus: MRP1 drug-resistance reversers in H69AR cells – cell-based, doxorubicin co-treatment, pilot screen (AID 601;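 active = viability loss from added drug above about 55%, and viability with drug at most 40%, in both replicates, limit read from the data, passing the limit was not always enough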). The note with it: CellTiter-Glo, 72 h, at 10 µM; for differential viability (reversal): stronger effect = higher value.
Test [7] can be described thus: yeast transport mutant growth inhibition pilot in 384-well plates, post-Golgi transport modulator project (AID 636; in the data active = inhibition above about 31%). The note with it: absorbance 615 nm, about 18 h, stronger effect = higher value.
The nature of test [8]: growth suppression of yeast trafficking mutant, preliminary HTS, modulators of trafficking downstream of Golgi apparatus project, 1536-format plate, OD 615 nm (AID 637; in the data active = inhibition above about 30%). Particulars: yeast transport mutant growth, absorbance 615 nm, 18 h; stronger effect = higher value.
Setting [9] is: H69AR cells + 2 uM doxorubicin, measured here: viability with 2 uM doxorubicin, stronger effect = lower value.
Setting [10] is: H69AR cells, compound alone cytotoxicity.

Activity calls are given as the source filed them.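 Rule for the calls, unless noted: active = viability at or under a set limit in both replicates, limit being median viability minus 3 SD (cut at about 48% in these data, passing the limit was not always enough); inconclusive = at or under the limit in just one replicate; inactive = at or above the limit in both replicates.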

A word on the viability: it is a read-out of living cells in per cent, often relative to untreated cells. A word on the inhibition: it is the drop in the measured response relative to a control, in per cent. Regarding `O=[n+]1c2c(n([O-])c3c1CCCC3)CCCC2`, the viability was 108% in test [1]; 108% (inactive) in test [3]; 93.9% (inactive) in test [4]; 88.6% (inactive) in test [5]; 96.9% in test [6] (setting [9]); 88.6% in test [6] (setting [10]). For the same molecule, the Her2 level in test [2] is 91% (inactive). For the same molecule, the differential viability (reversal) in test [6] (H69AR cells + 2 uM doxorubicin) is -8.33% (inactive). For the same molecule, the inhibition in test [7] is -0.65% (inactive); in test [8], 7.38% (inactive).

On to `C/C(N)=C(/C#N)C(=O)CSc1nnc(Nc2cccc(C)c2)s1`, for which the viability in test [1] is 114%; in test [3], 114% (inactive); in test [4] it was 77.5% (inactive); in test [5] it was 83.8% (inactive); in test [6] (setting [9]), 76%; in test [6] (setting [10]), 83.8%. Further, the Her2 level in test [2] is 79% (inactive). Also, in test [6] (H69AR cells + 2 uM doxorubicin), the differential viability (reversal) is 7.75% (inactive). Also, the inhibition in test [7] is -2% (inactive); in test [8] it was 0.65% (inactive).

With `Cc1ccnc(SCCn2c(N3CCCCC3)nc3c2c(=O)n(C)c(=O)n3C)n1`, the viability in test [1] is 76.5%; in test [3] it was 76.5% (inactive); in test [4], 93.9% (inactive); in test [5], 91.2% (inactive); in test [6] (setting [9]) it was 88.2%; in test [6] (setting [10]) it was 91.2%. The Her2 level in test [2] is 88.5% (inactive). In addition, the differential viability (reversal) in test [6] (H69AR cells + 2 uM doxorubicin) is 3% (inactive). Moreover, the inhibition in test [7] is -5.66% (inactive); in test [8], -3% (inactive).

For `Cc1nnc(SCC(=O)N2c3ccccc3CC2C)s1` (stereo not given), the viability in test [1] was 105%; in test [3], 105% (inactive); in test [4], 99.3% (inactive); in test [5], 92% (inactive); in test [6] (setting [9]) it was 92.7%; in test [6] (setting [10]), 92%. For the same molecule, in test [2], the Her2 level is 106% (inactive). Besides, the differential viability (reversal) in test [6] (H69AR cells + 2 uM doxorubicin) was -0.71% (inactive). The inhibition is -1.73% (inactive) in test [7] and 0.81% (inactive) in test [8].

As to `CCN(CC)S(=O)(=O)c1cccc(-c2nnc(SCC(N)=O)n2CCc2ccccc2)c1`, the viability in test [1] was 102%; in test [3], 102% (inactive); in test [4] it was 91% (inactive); in test [5], 74.7% (inactive); in test [6] (setting [9]) it was 84%; in test [6] (setting [10]), 74.7%. In test [2], the Her2 level is 108% (inactive). For the same molecule, in test [6] (H69AR cells + 2 uM doxorubicin), the differential viability (reversal) was -9.28% (inactive). Further, the inhibition was -2.21% (inactive) in test [7] and -6.35% (inactive) in test [8].

As to `Cc1ccc(-n2ncc3c(Nc4c(C)n(C)n(-c5ccccc5)c4=O)ncnc32)c(C)c1`, the viability in test [1] is 99%; in test [3], 99% (inactive); in test [4] it was 96.2% (inactive); in test [5], 92.3% (inactive); in test [6] (setting [9]), 83.2%; in test [6] (setting [10]), 92.3%. Moreover, the Her2 level in test [2] is 94.5% (inactive). Moreover, in test [6] (H69AR cells + 2 uM doxorubicin), the differential viability (reversal) is 9.15% (inactive). For the same molecule, the figures for the inhibition in test [7] and in test [8] were -4.8% (inactive) and 1.45% (inactive), respectively.

Consider `CCSc1nnc(NC(=O)c2csc(C)c2)s1`, for which the viability in test [1] was 95%; in test [3] it was 95% (inactive); in test [4], 81.2% (inactive); in test [5], 87.7% (inactive); in test [6] (setting [9]) it was 95.3%; in test [6] (setting [10]) it was 87.7%. Besides, the Her2 level in test [2] was 83.5% (inactive). For the same molecule, in test [6] (H69AR cells + 2 uM doxorubicin), the differential viability (reversal) is -7.62% (inactive). The inhibition in test [7] was -2.27% (inactive); in test [8] it was -5.41% (inactive).

For `COc1ccc(Cl)cc1Nc1nc(C)cc(=O)[nH]1`, the viability in test [1] is 95%; in test [3], 95% (inactive); in test [4], 80.6% (inactive); in test [5], 95.8% (inactive); in test [6] (setting [9]), 93.7%; in test [6] (setting [10]), 95.8%. Moreover, in test [2], the Her2 level was 86% (inactive). Besides, the differential viability (reversal) in test [6] (H69AR cells + 2 uM doxorubicin) is 2.12% (inactive). Moreover, the inhibition in test [7] was -3.68% (inactive); in test [8] it was -0.97% (inactive).

Regarding `CC(=O)Nc1ccc(S(=O)(=O)N2CCN(C(C)CCc3ccccc3)CC2)cc1` (stereo not given), the viability in test [1] is 74%; in test [3], 74% (inactive); in test [4], 97.8% (inactive); in test [5], 96.6% (inactive); in test [6] (setting [9]) it was 91.4%; in test [6] (setting [10]), 96.6%. Further, the Her2 level in test [2] is 98.5% (inactive). In test [6] (H69AR cells + 2 uM doxorubicin), the differential viability (reversal) is 5.17% (inactive). Moreover, the inhibition in test [7] is -4.8% (inactive); in test [8] it was -1.29% (inactive).

Take `O=C(O)Cn1cc2c(n1)CCCC2`: the viability is 96% in test [1]; 96% (inactive) in test [3]; 93.9% (inactive) in test [4]; 98% (inactive) in test [5]; 94% in test [6] (setting [9]); 98% in test [6] (setting [10]). Also, in test [2], the Her2 level was 98% (inactive). In test [6] (H69AR cells + 2 uM doxorubicin), the differential viability (reversal) is 3.98% (inactive). Also, the figures for the inhibition in test [7] and in test [8] were -2% (inactive) and 5.41% (inactive), respectively.

Consider `CN(C)C(=O)N1CCC(C(=O)NC2CCCCCCC2)CC1`, for which the viability in test [1] is 90%; in test [3] it was 90% (inactive); in test [4] it was 105% (inactive); in test [5], 92.9% (inactive); in test [6] (setting [9]) it was 94.8%; in test [6] (setting [10]), 92.9%. Further, the Her2 level in test [2] is 112% (inactive). Moreover, in test [6] (H69AR cells + 2 uM doxorubicin), the differential viability (reversal) is -1.97% (inactive). In addition, the inhibition in test [7] is -3.21% (inactive); in test [8], 7% (inactive).

For `Clc1ccc(SCCn2ccnc2)cc1`, the viability is 96% in test [1]; 96% (inactive) in test [3]; 94.3% (inactive) in test [4]; 96.2% (inactive) in test [5]; 84.3% in test [6] (setting [9]); 96.2% in test [6] (setting [10]). The Her2 level in test [2] is 96% (inactive). In test [6] (H69AR cells + 2 uM doxorubicin), the differential viability (reversal) was 11.8% (inactive). Besides, the inhibition in test [7] is -6.22% (inactive); in test [8], -10.2% (inactive).

`Cc1ccc(C)c(N2CCN(C(=O)CCCn3c(=S)[nH]c4cc5c(cc4c3=O)OCO5)CC2)c1`: the viability is 73.5% in test [1]; 73.5% (inactive) in test [3]; 62.5% (inactive) in test [4]; 94% (inactive) in test [5]; 89.2% in test [6] (setting [9]); 94% in test [6] (setting [10]). The Her2 level in test [2] is 88.5% (inactive). Besides, the differential viability (reversal) in test [6] (H69AR cells + 2 uM doxorubicin) is 4.74% (inactive). In addition, the values for the inhibition in test [7] and in test [8] were -3.38% (inactive) and -0.33% (inactive), respectively.

Regarding `COc1ccc(OC)c(NC(=O)CCN2CCC(C)CC2)c1`, the viability is 112% in test [1]; 112% (inactive) in test [3]; 78.3% (inactive) in test [4]; 92.4% (inactive) in test [5]; 93.1% in test [6] (setting [9]); 92.4% in test [6] (setting [10]). Further, the Her2 level in test [2] was 120% (inactive). Further, the differential viability (reversal) in test [6] (H69AR cells + 2 uM doxorubicin) is -0.63% (inactive). In addition, the inhibition in test [7] was 4.86% (inactive); in test [8] it was 22.4% (inactive).

For `O=C(Nc1ccc(-c2noc(-c3cccs3)n2)cc1)c1cccnc1`, the viability is 74.5% in test [1]; 74.5% (inactive) in test [3]; 54% (inactive) in test [4]; 32.9% (active) in test [5]; 79.5% in test [6] (setting [9]); 32.9% in test [6] (setting [10]). In addition, the Her2 level in test [2] was 93% (inactive). In test [6] (H69AR cells + 2 uM doxorubicin), the differential viability (reversal) is -46.6% (inactive). The inhibition is -0.81% (inactive) in test [7] and -8.69% (inactive) in test [8].

These data come from PubChem BioAssay.
